One may read the IC50 as the concentration needed to halve the response being measured. The Papp is the rate of passage across a membrane or cell layer, normalised by area and donor concentration. One may read the solubility as the concentration that dissolves in the medium under given conditions. High values mean much dissolved substance, low ones little dissolved substance.

Data on one compound can be found in ChEMBL document CHEMBL3352689 (J Med Chem, 2014).

Series [1] has as its target T1, Interstitial collagenase (Homo sapiens, UniProt P03956).
T1 sequence (P03956 whole entry): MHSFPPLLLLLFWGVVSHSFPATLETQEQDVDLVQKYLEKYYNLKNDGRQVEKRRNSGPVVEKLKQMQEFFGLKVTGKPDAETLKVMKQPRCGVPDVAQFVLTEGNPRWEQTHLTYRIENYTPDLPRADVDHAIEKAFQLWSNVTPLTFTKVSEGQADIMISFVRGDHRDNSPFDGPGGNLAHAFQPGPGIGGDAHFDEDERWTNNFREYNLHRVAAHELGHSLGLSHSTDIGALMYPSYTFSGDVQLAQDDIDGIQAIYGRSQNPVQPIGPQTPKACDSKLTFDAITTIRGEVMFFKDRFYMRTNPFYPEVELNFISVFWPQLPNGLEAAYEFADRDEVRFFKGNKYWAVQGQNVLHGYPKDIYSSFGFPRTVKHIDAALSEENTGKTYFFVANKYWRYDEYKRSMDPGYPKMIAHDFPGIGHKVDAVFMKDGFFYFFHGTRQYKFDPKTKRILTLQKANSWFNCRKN
Kind of series: Inhibition of human recombinant MMP1 using Cy3-PLGLK(Cy5Q)AR-NH2 as substrate after 40 mins by spectrofluorimetry. Put shortly: (§1)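 Human recombinant pro-enzymes were activated with 1 mM APMA at 37 °C, for 2 h (MMP-1) or 18 h (MMP-3). Reactions were stopped with EDTA and read at […] nm. Activity was scaled to no-inhibitor and EDTA controls, and IC50 obtained by iterative fitting.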

The test system of series [2] is Liver microsome. Kind of series: Metabolic stability in rat liver microsomes. The format is ADME. Put shortly:
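The free acid was incubated with hepatic microsomes of each species. Stability is reported as clearance in μL/min/mg microsomal protein.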
Background: Liver microsomes are a subcellular fraction often used to study metabolism.

For series [3], the target named is Neutrophil collagenase (Homo sapiens, UniProt P22894). Kind of series: Inhibition of human recombinant MMP8 using Cy3-PLGLK(Cy5Q)AR-NH2 as substrate after 40 mins by spectrofluorimetry.
The target in series [4] is Collagenase 3 (Homo sapiens, UniProt P45452). Kind of series: Inhibition of human recombinant MMP13 using Cy3-PLGLK(Cy5Q)AR-NH2 as substrate after 40 mins by spectrofluorimetry.
A short description of series [5]: Apparent permeability in human Caco2 cells. The series is classed as ADME, cell-based. The settings on record: Caco-2.
Series [6] deals with 72 kDa type IV collagenase (Homo sapiens, UniProt P08253). Kind of series: Inhibition of human recombinant MMP2 using Cy3-PLGLK(Cy5Q)AR-NH2 as substrate after 40 mins by spectrofluorimetry.
The target of series [7] is Stromelysin-1 (Homo sapiens, UniProt P08254). The experiment in a line: Inhibition of human recombinant MMP3 using Cy3-PLGLK(Cy5Q)AR-NH2 as substrate after 40 mins by spectrofluorimetry. The essentials: as §1
For series [8], the target named is Stromelysin-2 (Homo sapiens, UniProt P09238). The experiment in a line: Inhibition of human recombinant MMP10 using Cy3-PLGLK(Cy5Q)AR-NH2 as substrate after 40 mins by spectrofluorimetry.
Series [9] can be described thus: Solubility of the compound in water. The format is physicochemical. The following applies: buffer.
Series [10] addresses Matrix metalloproteinase-9 (Homo sapiens, UniProt P14780). The experiment in a line: Inhibition of human recombinant MMP9 using Cy3-PLGLK(Cy5Q)AR-NH2 as substrate after 40 mins by spectrofluorimetry.
Series [11] relates to Rattus norvegicus. Kind of series: Intrinsic clearance in iv dosed rat. The series is classed as ADME, organism-based. The settings on record: in vivo.
Series [12] is described as follows: Solubility of the compound in Britton-Robinson buffer at pH 7. The series is classed as physicochemical.
The target of series [13] is Disintegrin and metalloproteinase domain-containing protein 17 (Homo sapiens, UniProt P78536). Kind of series: Inhibition of human recombinant TACE using Cy3-PLAQAV(Cy5Q-L-2,3-diaminopropionic acid)-RSSSRNH2 as substrate after 40 mins by spectrofluorimetry.
Series [14] can be described thus: Inhibition of cytochrome P450 (unknown origin). The series is classed as ADME. The settings on record: human.
Series [15] concerns the target Voltage-gated inwardly rectifying potassium channel KCNH2 (Homo sapiens, UniProt Q12809). The experiment in a line: Inhibition of human ERG.
The target of series [16] is Matrix metalloproteinase-14 (Homo sapiens, UniProt P50281). Kind of series: Inhibition of human recombinant GST-tagged MMP14 using Cy3-PLGLK(Cy5Q)AR-NH2 as substrate after 40 mins by spectrofluorimetry.
Series [17] addresses T2, Matrilysin (Homo sapiens, UniProt P09237).
T2 sequence (P09237 whole entry): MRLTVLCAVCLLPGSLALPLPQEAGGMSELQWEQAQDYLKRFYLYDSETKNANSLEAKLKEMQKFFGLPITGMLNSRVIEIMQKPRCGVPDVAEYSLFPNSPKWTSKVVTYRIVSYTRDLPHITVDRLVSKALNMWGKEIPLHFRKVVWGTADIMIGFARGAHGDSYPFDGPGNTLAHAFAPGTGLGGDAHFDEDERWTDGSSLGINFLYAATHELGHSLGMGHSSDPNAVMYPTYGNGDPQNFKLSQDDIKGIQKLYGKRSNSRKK
Kind of series: Inhibition of human recombinant MMP7 using Cy3-PLGLK(Cy5Q)AR-NH2 as substrate after 40 mins by spectrofluorimetry.

The structures appear in SMILES notation. In brackets after ≈: the same amount, converted by molar mass. Bounds are passed on as bounds.

Chain of Voltage-gated inwardly rectifying potassium channel KCNH2 (Q12809 whole entry): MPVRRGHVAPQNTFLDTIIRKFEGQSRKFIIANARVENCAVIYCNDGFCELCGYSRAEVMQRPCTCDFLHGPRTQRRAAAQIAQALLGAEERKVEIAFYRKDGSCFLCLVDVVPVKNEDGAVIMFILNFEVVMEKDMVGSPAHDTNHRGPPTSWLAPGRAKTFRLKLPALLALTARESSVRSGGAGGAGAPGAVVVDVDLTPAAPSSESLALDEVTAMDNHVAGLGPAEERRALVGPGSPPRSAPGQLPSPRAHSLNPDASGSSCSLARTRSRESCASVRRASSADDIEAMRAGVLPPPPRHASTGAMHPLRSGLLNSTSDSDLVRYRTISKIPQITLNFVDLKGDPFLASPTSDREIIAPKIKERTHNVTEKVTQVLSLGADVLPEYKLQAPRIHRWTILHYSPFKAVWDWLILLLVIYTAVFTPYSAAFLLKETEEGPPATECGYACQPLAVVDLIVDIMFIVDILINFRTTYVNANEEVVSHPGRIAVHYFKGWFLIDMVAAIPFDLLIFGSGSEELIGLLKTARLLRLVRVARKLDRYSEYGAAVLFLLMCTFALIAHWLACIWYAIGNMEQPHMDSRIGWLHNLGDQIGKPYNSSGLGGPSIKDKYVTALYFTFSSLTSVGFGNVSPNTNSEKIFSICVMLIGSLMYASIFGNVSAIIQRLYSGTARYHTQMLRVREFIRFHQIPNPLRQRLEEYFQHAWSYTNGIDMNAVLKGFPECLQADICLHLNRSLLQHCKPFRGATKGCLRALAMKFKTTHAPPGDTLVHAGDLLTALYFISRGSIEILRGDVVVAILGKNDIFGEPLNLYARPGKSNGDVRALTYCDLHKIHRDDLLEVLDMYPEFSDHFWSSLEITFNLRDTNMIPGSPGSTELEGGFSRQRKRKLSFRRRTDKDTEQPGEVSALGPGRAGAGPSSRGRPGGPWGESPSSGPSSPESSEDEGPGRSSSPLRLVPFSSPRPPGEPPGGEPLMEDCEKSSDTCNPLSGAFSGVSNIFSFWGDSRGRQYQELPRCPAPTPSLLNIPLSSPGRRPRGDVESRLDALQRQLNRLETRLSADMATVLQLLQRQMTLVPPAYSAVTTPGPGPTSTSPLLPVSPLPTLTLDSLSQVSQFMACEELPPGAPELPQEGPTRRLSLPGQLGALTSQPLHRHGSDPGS
Chain of Stromelysin-2 (P09238 whole entry): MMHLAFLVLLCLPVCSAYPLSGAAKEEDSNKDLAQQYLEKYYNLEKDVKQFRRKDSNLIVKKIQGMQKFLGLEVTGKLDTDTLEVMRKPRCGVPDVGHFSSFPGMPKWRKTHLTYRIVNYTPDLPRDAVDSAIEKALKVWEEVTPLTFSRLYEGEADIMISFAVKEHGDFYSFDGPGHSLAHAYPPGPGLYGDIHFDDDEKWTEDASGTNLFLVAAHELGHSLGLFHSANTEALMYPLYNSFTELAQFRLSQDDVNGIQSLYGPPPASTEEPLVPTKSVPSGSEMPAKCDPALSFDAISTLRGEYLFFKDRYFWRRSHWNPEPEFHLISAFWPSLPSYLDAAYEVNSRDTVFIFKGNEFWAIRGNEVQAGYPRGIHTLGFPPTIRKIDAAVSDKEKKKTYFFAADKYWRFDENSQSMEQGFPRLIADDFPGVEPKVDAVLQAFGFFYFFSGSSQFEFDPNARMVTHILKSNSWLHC
Chain of 72 kDa type IV collagenase (P08253 whole entry): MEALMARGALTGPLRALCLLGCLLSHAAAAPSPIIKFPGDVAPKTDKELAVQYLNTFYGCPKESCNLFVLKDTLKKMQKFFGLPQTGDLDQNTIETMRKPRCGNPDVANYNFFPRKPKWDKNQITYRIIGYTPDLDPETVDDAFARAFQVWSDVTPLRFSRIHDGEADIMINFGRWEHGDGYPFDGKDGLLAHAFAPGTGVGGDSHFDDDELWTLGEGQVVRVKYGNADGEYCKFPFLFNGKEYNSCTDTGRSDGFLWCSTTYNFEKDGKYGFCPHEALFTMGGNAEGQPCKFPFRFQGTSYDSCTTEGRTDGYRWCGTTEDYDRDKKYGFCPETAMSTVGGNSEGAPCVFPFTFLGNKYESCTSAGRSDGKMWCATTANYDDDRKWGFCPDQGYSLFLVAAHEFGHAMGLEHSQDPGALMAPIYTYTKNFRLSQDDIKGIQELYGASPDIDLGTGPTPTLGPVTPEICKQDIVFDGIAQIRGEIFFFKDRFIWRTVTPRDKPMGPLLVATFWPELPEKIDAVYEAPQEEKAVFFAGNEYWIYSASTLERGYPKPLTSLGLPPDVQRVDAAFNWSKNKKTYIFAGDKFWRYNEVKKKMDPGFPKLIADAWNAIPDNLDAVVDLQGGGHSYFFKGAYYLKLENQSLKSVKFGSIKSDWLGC
Chain of Disintegrin and metalloproteinase domain-containing protein 17 (P78536 whole entry, the tested form may be a part): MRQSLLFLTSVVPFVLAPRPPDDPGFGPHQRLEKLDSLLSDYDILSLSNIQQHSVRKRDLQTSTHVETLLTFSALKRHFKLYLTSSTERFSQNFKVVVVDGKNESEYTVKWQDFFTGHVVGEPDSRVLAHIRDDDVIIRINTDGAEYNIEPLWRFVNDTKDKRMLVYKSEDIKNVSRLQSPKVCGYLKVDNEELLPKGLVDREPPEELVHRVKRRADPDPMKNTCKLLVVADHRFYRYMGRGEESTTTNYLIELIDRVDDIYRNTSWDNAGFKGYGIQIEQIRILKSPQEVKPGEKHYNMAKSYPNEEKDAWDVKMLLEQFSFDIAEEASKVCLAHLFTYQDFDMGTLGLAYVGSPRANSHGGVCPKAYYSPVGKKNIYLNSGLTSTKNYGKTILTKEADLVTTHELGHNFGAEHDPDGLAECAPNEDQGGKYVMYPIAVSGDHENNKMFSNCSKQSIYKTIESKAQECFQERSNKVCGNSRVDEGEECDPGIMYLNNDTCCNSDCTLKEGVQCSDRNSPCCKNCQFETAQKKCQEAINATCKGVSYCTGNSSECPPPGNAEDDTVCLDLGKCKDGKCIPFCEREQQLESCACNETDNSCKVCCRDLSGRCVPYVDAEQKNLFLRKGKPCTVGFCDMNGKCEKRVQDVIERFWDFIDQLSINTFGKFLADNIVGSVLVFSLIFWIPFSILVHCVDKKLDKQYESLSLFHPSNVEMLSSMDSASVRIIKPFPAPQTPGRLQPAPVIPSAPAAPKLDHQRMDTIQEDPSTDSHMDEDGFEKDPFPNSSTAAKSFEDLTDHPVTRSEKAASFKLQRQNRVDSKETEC
Chain of Neutrophil collagenase (P22894 whole entry): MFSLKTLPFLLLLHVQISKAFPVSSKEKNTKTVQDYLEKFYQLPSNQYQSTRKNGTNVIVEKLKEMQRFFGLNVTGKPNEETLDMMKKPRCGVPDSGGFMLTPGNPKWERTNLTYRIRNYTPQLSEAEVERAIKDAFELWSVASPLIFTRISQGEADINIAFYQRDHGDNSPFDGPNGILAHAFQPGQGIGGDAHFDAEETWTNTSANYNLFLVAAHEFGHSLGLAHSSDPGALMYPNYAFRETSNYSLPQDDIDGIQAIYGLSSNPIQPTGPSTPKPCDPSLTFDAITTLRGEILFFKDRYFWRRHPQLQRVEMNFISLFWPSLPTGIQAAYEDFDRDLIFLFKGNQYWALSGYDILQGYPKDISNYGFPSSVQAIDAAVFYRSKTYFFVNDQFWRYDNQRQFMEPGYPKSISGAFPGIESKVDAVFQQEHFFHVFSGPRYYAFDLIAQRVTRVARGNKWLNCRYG
Chain of Matrix metalloproteinase-9 (P14780 whole entry): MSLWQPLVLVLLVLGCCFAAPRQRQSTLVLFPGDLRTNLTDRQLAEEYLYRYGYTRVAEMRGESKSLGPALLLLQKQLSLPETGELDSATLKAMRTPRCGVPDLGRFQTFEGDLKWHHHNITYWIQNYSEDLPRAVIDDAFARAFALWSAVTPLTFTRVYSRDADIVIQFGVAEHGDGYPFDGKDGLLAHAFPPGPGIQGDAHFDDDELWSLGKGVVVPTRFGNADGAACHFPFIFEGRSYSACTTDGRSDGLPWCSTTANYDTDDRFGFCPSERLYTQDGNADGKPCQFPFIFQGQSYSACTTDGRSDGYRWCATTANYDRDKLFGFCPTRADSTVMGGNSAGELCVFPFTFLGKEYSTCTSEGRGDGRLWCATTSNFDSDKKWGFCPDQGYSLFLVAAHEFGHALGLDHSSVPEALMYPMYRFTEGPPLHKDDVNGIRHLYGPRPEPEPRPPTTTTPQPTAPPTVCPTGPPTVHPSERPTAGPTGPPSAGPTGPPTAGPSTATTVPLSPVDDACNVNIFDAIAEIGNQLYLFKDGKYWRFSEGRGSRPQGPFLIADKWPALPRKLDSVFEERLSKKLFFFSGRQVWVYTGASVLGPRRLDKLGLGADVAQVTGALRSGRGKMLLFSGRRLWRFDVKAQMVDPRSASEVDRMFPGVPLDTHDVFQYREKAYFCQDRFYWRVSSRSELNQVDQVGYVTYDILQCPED
Chain of Stromelysin-1 (P08254 whole entry): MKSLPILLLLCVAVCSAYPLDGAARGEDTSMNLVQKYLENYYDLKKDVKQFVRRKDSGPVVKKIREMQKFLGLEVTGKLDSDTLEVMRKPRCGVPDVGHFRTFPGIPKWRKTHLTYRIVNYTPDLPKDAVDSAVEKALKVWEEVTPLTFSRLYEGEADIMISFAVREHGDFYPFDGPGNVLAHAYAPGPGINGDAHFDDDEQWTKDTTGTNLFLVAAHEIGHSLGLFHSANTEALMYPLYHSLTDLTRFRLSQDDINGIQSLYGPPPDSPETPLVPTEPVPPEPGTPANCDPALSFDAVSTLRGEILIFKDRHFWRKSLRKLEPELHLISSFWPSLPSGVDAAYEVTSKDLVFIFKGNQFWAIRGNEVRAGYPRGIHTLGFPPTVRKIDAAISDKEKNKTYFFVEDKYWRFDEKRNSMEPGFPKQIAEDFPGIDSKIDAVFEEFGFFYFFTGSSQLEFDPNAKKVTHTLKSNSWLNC

On to `COc1cccc(CNC(=O)c2nc3ccc(F)c(OCCc4ccc(C(=O)O)cc4)c3c(=O)[nH]2)c1`, for which the concentration for half-maximal inhibition (IC50) in [1] was greater than 10 µM; in series [3], 0.72 µM; in series [4] it was 3.9 pM; in series [6], 5.3 µM; in series [7], 4 µM; in series [8], 0.16 µM. Moreover, the IC50 in series [10], in [13], in series [16] and in [17] was greater than 10 µM throughout. The Microsomal clearance in [2] is 70 µL/min/mg. In addition, the apparent permeability (Papp) in [5] came to 4.77 ×10⁻⁶ cm/s. For the same compound, the figures for the solubility entry in series [9] and in series [12] were “Insoluble” and 0.7 µg/mL (≈ 1.42 µM), respectively. This compound also came in with a CL in series [11] of 28.3 mL/min/kg. The “inhibition (INH)” value in series [14] and in series [15] was “Not Active” each time.
